Laboratory results as given in ChEMBL document CHEMBL4706770, “SD-91 as A Potent and Selective STAT3 Degrader Capable of Achieving Complete and Long-Lasting Tumor Regression” (ACS Med Chem Lett, 2021).
Calls of active or inactive are those of the source. The calls are words filed in the database; no cut-off is given here.

How the values were obtained:
SU-DHL-1 [1] = test: Induction of STAT4 expression in human SU-DHL-1 cells at 0.25 to 100 uM incubated for 4 hrs by Western blot analysis; assay type: functional, cell-based; conditions: dose 0.25-100 µM
[2] = Antiproliferative activity against human SUP-M2 cells assessed as cell growth inhibition incubated for 4 days by CellTiter-Glo asssay; assay type: functional, cell-based, SUPM2; conditions: SUP-M2, 96 h
In short: (§1)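 Growth inhibition tested in MOLM-16 acute leukemia and SU-DHL-1 and SUP-M2 lymphoma cell lines.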

SU-DHL-1 [3] = test: Antiproliferative activity against human SU-DHL-1 cells assessed as cell growth inhibition incubated for 4 days by CellTiter-Glo asssay; assay type: functional, cell-based; conditions: SU-DHL-1, 96 h; in short: as §1
[4] = target: T1, Signal transducer and activator of transcription 3 (Homo sapiens, UniProt P40763); test: Induction of STAT3 degradation in human SU-DHL-1 cells at 0.25 to 100 uM incubated for 14 hrs by Western blot analysis; assay type: cell-based; conditions: dose 0.25-100 µM
[5] = Antiproliferative activity against human MOLM-16 cells assessed as cell growth inhibition incubated for 4 days by CellTiter-Glo asssay; assay type: functional, cell-based; conditions: MOLM16, 96 h; in short: as §1
[6] = target: T2, Signal transducer and activator of transcription 5A (Homo sapiens) (UniProt P42229); test: Induction of STAT5 degradation in human SUP-M2 cells at 0.25 to 100 uM incubated for 14 hrs by Western blot analysis; assay type: cell-based; conditions: SUPM2, dose 0.25-100 µM
T2 sequence (whole entry): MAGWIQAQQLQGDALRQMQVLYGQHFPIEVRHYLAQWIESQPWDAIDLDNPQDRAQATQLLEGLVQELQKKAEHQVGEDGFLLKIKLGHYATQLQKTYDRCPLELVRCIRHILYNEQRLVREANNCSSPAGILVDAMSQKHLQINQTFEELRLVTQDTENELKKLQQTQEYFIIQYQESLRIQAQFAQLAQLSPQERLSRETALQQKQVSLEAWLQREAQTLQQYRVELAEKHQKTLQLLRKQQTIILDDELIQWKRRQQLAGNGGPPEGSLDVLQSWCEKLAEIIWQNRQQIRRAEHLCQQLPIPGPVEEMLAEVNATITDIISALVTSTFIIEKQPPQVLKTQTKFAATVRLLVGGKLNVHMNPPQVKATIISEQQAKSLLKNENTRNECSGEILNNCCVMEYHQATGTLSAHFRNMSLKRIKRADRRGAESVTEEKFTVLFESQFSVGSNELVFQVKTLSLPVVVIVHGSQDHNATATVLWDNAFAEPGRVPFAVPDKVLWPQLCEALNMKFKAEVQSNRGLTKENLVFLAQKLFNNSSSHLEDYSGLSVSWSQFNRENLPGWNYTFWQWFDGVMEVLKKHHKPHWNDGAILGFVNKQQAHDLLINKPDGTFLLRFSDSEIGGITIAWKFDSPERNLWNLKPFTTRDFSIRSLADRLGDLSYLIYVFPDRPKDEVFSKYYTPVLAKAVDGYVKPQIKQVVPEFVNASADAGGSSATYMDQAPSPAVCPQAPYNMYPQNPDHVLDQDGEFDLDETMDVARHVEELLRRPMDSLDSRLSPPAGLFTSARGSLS

[7] = target: T1, Signal transducer and activator of transcription 3; test: Induction of STAT3 degradation in human SUP-M2 cells at 0.25 to 100 uM incubated for 14 hrs by Western blot analysis; assay type: cell-based; conditions: SUPM2, dose 0.25-100 µM
[8] = target: T3, Signal transducer and activator of transcription 1-alpha/beta (Homo sapiens) (UniProt P42224); test: Induction of STAT1 degradation in human SUP-M2 cells at 0.25 to 100 uM incubated for 14 hrs by Western blot analysis; assay type: cell-based; conditions: SUPM2, dose 0.25-100 µM
T3 sequence (whole entry): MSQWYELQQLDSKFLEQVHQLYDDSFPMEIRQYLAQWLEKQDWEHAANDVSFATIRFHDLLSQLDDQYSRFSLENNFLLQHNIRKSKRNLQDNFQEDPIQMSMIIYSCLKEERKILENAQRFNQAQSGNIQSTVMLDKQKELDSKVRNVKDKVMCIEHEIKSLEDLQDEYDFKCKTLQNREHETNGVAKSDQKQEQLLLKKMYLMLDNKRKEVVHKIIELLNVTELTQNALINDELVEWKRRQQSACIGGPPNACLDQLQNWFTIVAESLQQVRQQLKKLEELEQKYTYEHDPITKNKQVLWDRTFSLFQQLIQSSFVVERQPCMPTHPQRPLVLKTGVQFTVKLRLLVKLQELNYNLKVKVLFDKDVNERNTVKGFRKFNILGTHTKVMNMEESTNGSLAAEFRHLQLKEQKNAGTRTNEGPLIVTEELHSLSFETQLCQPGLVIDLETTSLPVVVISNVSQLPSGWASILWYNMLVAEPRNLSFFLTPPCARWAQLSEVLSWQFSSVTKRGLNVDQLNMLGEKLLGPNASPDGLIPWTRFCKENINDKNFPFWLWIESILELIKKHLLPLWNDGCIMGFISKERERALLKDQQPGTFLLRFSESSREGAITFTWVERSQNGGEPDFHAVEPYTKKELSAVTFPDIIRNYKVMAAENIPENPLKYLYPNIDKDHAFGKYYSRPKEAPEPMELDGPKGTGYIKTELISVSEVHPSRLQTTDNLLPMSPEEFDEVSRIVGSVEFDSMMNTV
In short: (§2)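 SU-DHL-1 or SUP-M2 cells treated over 25 nM to 100 μM. STAT family proteins assessed by Western blot.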

[9] = target: T3, Signal transducer and activator of transcription 1-alpha/beta (Homo sapiens); test: Induction of STAT1 degradation in human SU-DHL-1 cells at 0.25 to 100 uM incubated for 14 hrs by Western blot analysis; assay type: cell-based; conditions: dose 0.25-100 µM; in short: as §2
[10] = target: T2, Signal transducer and activator of transcription 5A (Homo sapiens); test: Induction of STAT5 degradation in human SU-DHL-1 cells at 0.25 to 100 uM incubated for 14 hrs by Western blot analysis; assay type: cell-based; conditions: dose 0.25-100 µM
[11] = target: T3, Signal transducer and activator of transcription 1-alpha/beta (Homo sapiens); test: Induction of STAT1 degradation in human MOLM16 cells at 0.25 to 100 uM incubated for 4 hrs by Western blot analysis; assay type: cell-based; conditions: dose 0.25-100 µM
In short: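 MOLM-16 cells treated for 4 h over 25 nM to 100 μM. STAT proteins assessed by Western blot with GAPDH as loading control.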

T1 sequence (P40763 whole entry): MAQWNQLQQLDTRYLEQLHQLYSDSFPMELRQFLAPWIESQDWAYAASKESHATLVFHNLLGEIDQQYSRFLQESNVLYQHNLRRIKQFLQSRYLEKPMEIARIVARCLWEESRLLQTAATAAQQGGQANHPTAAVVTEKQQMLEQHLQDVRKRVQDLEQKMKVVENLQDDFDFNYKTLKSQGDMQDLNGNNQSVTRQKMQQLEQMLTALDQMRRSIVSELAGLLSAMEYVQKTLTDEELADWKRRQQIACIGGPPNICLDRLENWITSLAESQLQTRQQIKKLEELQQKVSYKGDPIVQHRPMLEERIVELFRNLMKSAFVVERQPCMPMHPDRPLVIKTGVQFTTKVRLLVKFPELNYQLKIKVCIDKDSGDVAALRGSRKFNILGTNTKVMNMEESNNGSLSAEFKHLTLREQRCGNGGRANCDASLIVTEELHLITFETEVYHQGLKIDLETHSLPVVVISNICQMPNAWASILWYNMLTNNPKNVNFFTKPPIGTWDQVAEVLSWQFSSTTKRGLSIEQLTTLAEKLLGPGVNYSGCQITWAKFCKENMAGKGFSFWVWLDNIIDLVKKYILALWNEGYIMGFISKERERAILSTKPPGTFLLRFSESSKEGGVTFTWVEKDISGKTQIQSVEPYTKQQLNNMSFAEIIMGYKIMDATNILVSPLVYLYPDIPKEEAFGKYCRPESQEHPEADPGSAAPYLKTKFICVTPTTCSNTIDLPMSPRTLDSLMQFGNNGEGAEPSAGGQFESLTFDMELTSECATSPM

Structure (SMILES)	Activity (SU-DHL-1 [1])	IC50 [2] [nM]	IC50 (SU-DHL-1 [3]) [nM]	Activity [4]	IC50 [5] [nM]	Activity [6]	Activity [7]	Activity [8]	Activity [9]	Activity [10]	Activity [11]
NC(=O)CC[C@H](NC(=O)[C@@H]1CC[C@@H]2CCN(C(=O)CCCCCC#Cc3cccc4c3CN(C3CCC(=O)NC3=O)C4=O)C[C@H](NC(=O)c3cc4cc(C(F)(F)P(=O)(O)O)ccc4[nH]3)C(=O)N21)C(=O)NC(c1ccccc1)c1ccccc1 (stereo partly drawn)	Active	530	3400	inactive	180	–	–	–	–	–	–
CC(=O)N1CC[C@H]2CC[C@@H](C(=O)N[C@@H](CCC(N)=O)C(=O)NC(c3ccccc3)c3ccccc3)N2C(=O)[C@@H](NC(=O)c2cc3cc(C(=O)P(=O)(O)O)ccc3[nH]2)C1	inactive	> 10000	> 10000	inactive	> 10000	inactive	inactive	inactive	inactive	inactive	inactive
NC(=O)CC[C@H](NC(=O)[C@@H]1CC[C@@H]2CCN(C(=O)CCCCCC#Cc3cccc4c3CN(C3CCC(=O)NC3=O)C4=O)C[C@H](NC(=O)c3cc4cc(C(=O)P(=O)(O)O)ccc4[nH]3)C(=O)N21)C(=O)NC(c1ccccc1)c1ccccc1 (stereo partly drawn)	Active	460	2600	Active	170	inactive	Active	inactive	inactive	inactive	inactive
CC(=O)N1CC[C@H]2CC[C@@H](C(=O)N[C@@H](CCC(N)=O)C(=O)NC(c3ccccc3)c3ccccc3)N2C(=O)[C@@H](NC(=O)c2cc3cc(C(F)(F)P(=O)(O)O)ccc3[nH]2)C1	inactive	> 10000	> 10000	inactive	> 10000	inactive	inactive	inactive	inactive	inactive	inactive
